Measured values: ChEMBL document CHEMBL1128385, “Three-dimensional quantitative structure-activity relationships of somatostatin analogues. 1. Comparative molecular field analysis of growth hormone release-inhibiting potencies” (J Med Chem, 1995)
Where a SMILES comes first, the peptide text is derived from it. [ ]: non-standard residue; d: D form. Phe(4-NO2) = N[C@@H](Cc1ccc([N+](=O)[O-])cc1)C(=O)O; Phe(4-Cl) = N[C@@H](Cc1ccc(Cl)cc1)C(=O)O; dPhe(4-Cl) = N[C@H](Cc1ccc(Cl)cc1)C(=O)O; 2Nal = N[C@@H](Cc1ccc2ccccc2c1)C(=O)O; d2Nal = N[C@H](Cc1ccc2ccccc2c1)C(=O)O

Organism: Rattus norvegicus
Test: In vitro GH release inhibiting potency on anterior pitutaries from adult male rats, relative to somatostatin
Assay type: functional
Method in brief: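 Rat anterior pituitary cells (adult males, 200-250 g), trypsin/DNase dispersed, plated 2 × 10^5 cells/well, cultured 96 h at 37 °C in serum-supplemented DMEM. After washing, cells were pulsed 3 h at 37 °C with 1 nM GRF(1-29)NH2 ± graded analogue doses in medium 199/1% BSA, quadruplicate wells. Medium GH was measured by double-antibody RIA. Potency relative to somatostatin (=1.0) came from four-point assay (mean of ≥3 experiments) or IC50 comparison.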

CC(C)[C@H](NC(=O)[C@H](CCCCN)NC(=O)[C@@H](Cc1c[nH]c2ccccc12)NC(=O)[C@H](Cc1ccc(O)cc1)NC(=O)[C@H](Cc1ccccc1)NC(=O)[C@H](N)Cc1ccccc1)C(=O)N[C@@H](Cc1ccccc1)C(=O)N[C@H](C(N)=O)[C@@H](C)O (H-[dF]FY[dW]KVFT-NH2)
GHI: 111

CC(C)[C@H](NC(=O)[C@H](CCCCN)NC(=O)[C@@H](Cc1c[nH]c2ccccc12)NC(=O)[C@H](Cc1ccc(O)cc1)NC(=O)[C@H](Cc1ccccc1)NC(=O)[C@H](N)Cc1ccccc1)C(=O)N[C@@H](Cc1ccccc1)C(=O)N[C@H](Cc1ccc2ccccc2c1)C(N)=O (H-[dF]FY[dW]KVF[d2Nal]-NH2)
GHI: 12500

CC(C)[C@H](NC(=O)[C@H](CCCCN)NC(=O)[C@@H](Cc1c[nH]c2ccccc12)NC(=O)[C@H](Cc1ccc(O)cc1)NC(=O)[C@H](Cc1ccccc1)NC(=O)[C@H](N)Cc1ccccc1)C(=O)N[C@@H](Cc1ccccc1)C(=O)N[C@H](Cc1ccccc1)C(N)=O (H-[dF]FY[dW]KVF[dF]-NH2)
GHI: 11100

C[C@@H](O)[C@H](NC(=O)[C@H](Cc1ccccc1)NC(=O)[C@@H](NC(=O)[C@H](CCCCN)NC(=O)[C@@H](Cc1c[nH]c2ccccc12)NC(=O)[C@H](Cc1ccc(O)cc1)NC(=O)[C@H](Cc1ccc(Cl)cc1)NC(=O)[C@H](N)Cc1ccccc1)[C@@H](C)O)C(N)=O (H-[dF][Phe(4-Cl)]Y[dW]KTFT-NH2)
GHI: 3.4

CC(C)[C@H](NC(=O)[C@H](CCCCN)NC(=O)[C@@H](Cc1c[nH]c2ccccc12)NC(=O)[C@H](Cc1ccc(O)cc1)NC(=O)[C@H](Cc1ccc(Cl)cc1)NC(=O)[C@H](N)Cc1ccccc1)C(=O)N[C@@H](Cc1ccccc1)C(=O)N[C@H](C(N)=O)[C@@H](C)O (H-[dF][Phe(4-Cl)]Y[dW]KVFT-NH2)
GHI: 17

CC(C)[C@H](NC(=O)[C@H](CCCCN)NC(=O)[C@@H](Cc1c[nH]c2ccccc12)NC(=O)[C@H](Cc1ccc(O)cc1)NC(=O)[C@H](Cc1ccc([N+](=O)[O-])cc1)NC(=O)[C@H](N)Cc1ccccc1)C(=O)N[C@@H](Cc1ccccc1)C(=O)N[C@H](C(N)=O)[C@@H](C)O (H-[dF][Phe(4-NO2)]Y[dW]KVFT-NH2)
GHI: 159

CC(C)[C@H](NC(=O)[C@H](CCCCN)NC(=O)[C@@H](Cc1c[nH]c2ccccc12)NC(=O)[C@H](Cc1ccc(O)cc1)NC(=O)[C@H](C)NC(=O)[C@H](N)Cc1ccc(Cl)cc1)C(=O)N[C@@H](C)C(=O)N[C@@H](Cc1ccc2ccccc2c1)C(N)=O (H-[dPhe(4-Cl)]AY[dW]KVA[2Nal]-NH2)
GHI: 45

CC(C)C1NC(=O)[C@H](CCCCN)NC(=O)C(Cc2c[nH]c3ccccc23)NC(=O)[C@H](Cc2ccc(O)cc2)NC(=O)C(C)N(C)C(=O)[C@H](Cc2ccccc2)NC1=O (single isomer, unassigned)
GHI: 0.02

CC(C)C1NC(=O)[C@H](CCCCN)NC(=O)[C@@H](Cc2c[nH]c3ccccc23)NC(=O)C(Cc2ccc(O)cc2)NC(=O)CCSSCC(C(=O)N[C@@H](Cc2ccccc2)C(N)=O)NC1=O (single isomer, unassigned)
GHI: 23

CC(C)[C@@H]1NC(=O)C(CCCCN)NC(=O)[C@@H](Cc2c[nH]c3ccccc23)NC(=O)C(Cc2ccccc2)NC(=O)[C@@H]2CCCN2C(=O)C(Cc2ccccc2)NC1=O (single isomer, unassigned)
GHI: 0.29

CC1C(=O)N[C@@H](Cc2ccccc2)C(=O)NC(Cc2c[nH]c3ccccc23)C(=O)N[C@@H](CCCCN)C(=O)NC([C@@H](C)O)C(=O)N[C@@H](Cc2ccccc2)C(=O)N1C (single isomer, unassigned)
GHI: 0.29

CC1NC(=O)[C@@H]2CCCN2C(=O)C(Cc2ccccc2)NC(=O)[C@H]([C@@H](C)O)NC(=O)C(CCCCN)NC(=O)[C@@H](Cc2c[nH]c3ccccc23)NC1=O (single isomer, unassigned)
GHI: 5

CC[C@@H]1NC(=O)C(CCCCN)NC(=O)[C@@H](Cc2c[nH]c3ccccc23)NC(=O)C(Cc2ccccc2)NC(=O)[C@@H]2CCCN2C(=O)C(Cc2ccccc2)NC1=O (single isomer, unassigned)
GHI: 1.25

CC[C@@H]1NC(=O)[C@H](CCCCN)NC(=O)C(Cc2c[nH]c3ccccc23)NC(=O)[C@H](Cc2ccc(O)cc2)NC(=O)[C@@H]2Cc3ccccc3CN2C(=O)[C@H](Cc2ccccc2)NC1=O (single isomer, unassigned)
GHI: 0.26

C[C@@H](O)[C@@H]1NC(=O)C(CCCCN)NC(=O)[C@@H](Cc2c[nH]c3ccccc23)NC(=O)C(Cc2ccc(O)cc2)NC(=O)[C@@H]2CCCN2C(=O)C(Cc2ccccc2)NC1=O (single isomer, unassigned)
GHI: 0.07

C[C@@H](O)[C@@H]1NC(=O)C(CCCCN)NC(=O)[C@@H](Cc2c[nH]c3ccccc23)NC(=O)C(Cc2ccccc2)NC(=O)[C@@H]2CCCN2C(=O)C(Cc2ccccc2)NC1=O (single isomer, unassigned)
GHI: 0.59

C[C@@H](O)[C@@H]1NC(=O)C(CCCCN)NC(=O)[C@@H](Cc2c[nH]c3ccccc23)NC(=O)C(Cc2ccccc2)NC(=O)[C@@H]2CCCN2C(=O)[C@@H]2CCCN2C1=O (single isomer, unassigned)
GHI: 125

C[C@@H](O)[C@@H]1NC(=O)C(CCCCN)NC(=O)[C@@H](Cc2c[nH]c3ccccc23)NC(=O)C(Cc2ccccc2)NC(=O)[C@H](Cc2ccccc2)NC(=O)C(Cc2ccccc2)NC1=O (single isomer, unassigned)
GHI: 3.71

C[C@@H]1NC(=O)[C@H]([C@@H](C)O)NC(=O)C(CCCCN)NC(=O)[C@@H](Cc2c[nH]c3ccccc23)NC(=O)C(Cc2ccccc2)NC(=O)[C@H]2CCCN2C1=O (single isomer, unassigned)
GHI: 166

C[C@H]1C(=O)NC(Cc2ccccc2)C(=O)NCCCCCCC(=O)N[C@@H](Cc2ccccc2)C(=O)NC(Cc2ccccc2)C(=O)N[C@H](Cc2c[nH]c3ccccc23)C(=O)NC(CCCCN)C(=O)N1C (single isomer, unassigned)
GHI: 50

NCCCCC1NC(=O)[C@@H](Cc2c[nH]c3ccccc23)NC(=O)C(Cc2ccccc2)NC(=O)[C@@H]2CCCN2C(=O)C(Cc2ccccc2)NC(=O)[C@H](CO)NC1=O (single isomer, unassigned)
GHI: 0.71

NCCCCC1NC(=O)[C@@H](Cc2c[nH]c3ccccc23)NC(=O)C(Cc2ccccc2)NC(=O)[C@H](Cc2ccccc2)NC(=O)CCCCCCNC(=O)C(Cc2ccccc2)NC(=O)C2(CCCC2)NC1=O (single isomer, unassigned)
GHI: 6.7

CC1NC(=O)[C@H]([C@@H](C)O)NC(=O)C(CCCCN)NC(=O)[C@@H](Cc2c[nH]c3ccccc23)NC(=O)C(Cc2ccccc2)NC(=O)[C@@H]2CCCN2C1=O (single isomer, unassigned; 58)
GHI: 16.7

CC1NC(=O)[C@H]([C@@H](C)O)NC(=O)C(CCCCN)NC(=O)[C@@H](Cc2c[nH]c3ccccc23)NC(=O)C(Cc2ccccc2)NC(=O)[C@@H]2CCCN2C1=O (single isomer, unassigned; 61)
GHI: 500

CC(C)C[C@@H]1NC(=O)[C@H](Cc2ccccc2)NC(=O)CCCCCCNC(=O)[C@H](Cc2ccccc2)NC(=O)[C@H]([C@@H](C)O)NC(=O)[C@H](CCCCN)NC(=O)[C@@H](Cc2c[nH]c3ccccc23)NC1=O (stereo in doubt)
GHI: 1.05

COc1ccc2[nH]cc(C[C@@H]3NC(=O)[C@H](Cc4ccccc4)NC(=O)[C@H](Cc4ccccc4)NC(=O)CCCCCCNC(=O)[C@H](Cc4ccccc4)NC(=O)[C@H]([C@@H](C)O)NC(=O)[C@H](CCCCN)NC3=O)c2c1 (stereo in doubt)
GHI: 50

C[C@@H](O)[C@@H]1NC(=O)[C@H](CCCCN)NC(=O)[C@@H](Cc2c[nH]c3ccccc23)NC(=O)[C@H](Cc2c[nH]c3ccccc23)NC(=O)[C@H](Cc2ccccc2)NC(=O)CCCCCCNC(=O)[C@H](Cc2ccccc2)NC1=O (stereo in doubt)
GHI: 16.7

C[C@@H](O)[C@@H]1NC(=O)[C@H](CCCCN)NC(=O)[C@@H](Cc2c[nH]c3ccccc23)NC(=O)[C@H](Cc2ccc(Cl)cc2)NC(=O)[C@H](Cc2ccccc2)NC(=O)CCCCCCNC(=O)[C@H](Cc2ccccc2)NC1=O (stereo in doubt)
GHI: 1.4

C[C@@H](O)[C@@H]1NC(=O)[C@H](CCCCN)NC(=O)[C@@H](Cc2c[nH]c3ccccc23)NC(=O)[C@H](Cc2ccc(N)cc2)NC(=O)[C@H](Cc2ccccc2)NC(=O)CCCCCCNC(=O)[C@H](Cc2ccccc2)NC1=O (stereo in doubt)
GHI: 35

C[C@@H](O)[C@@H]1NC(=O)[C@H](CCCCN)NC(=O)[C@@H](Cc2c[nH]c3ccccc23)NC(=O)[C@H](Cc2ccc(O)cc2)NC(=O)[C@H](Cc2ccccc2)NC(=O)CCCCCCNC(=O)[C@H](Cc2ccccc2)NC1=O (stereo in doubt)
GHI: 1.04

C[C@@H](O)[C@@H]1NC(=O)[C@H](CCCCN)NC(=O)[C@@H](Cc2c[nH]c3ccccc23)NC(=O)[C@H](Cc2ccc([N+](=O)[O-])cc2)NC(=O)[C@H](Cc2ccccc2)NC(=O)CCCCCCNC(=O)[C@H](Cc2ccccc2)NC1=O (stereo in doubt)
GHI: 3.5

C[C@@H](O)[C@@H]1NC(=O)[C@H](CCCCN)NC(=O)[C@@H](Cc2c[nH]c3ccccc23)NC(=O)[C@H](Cc2ccccc2)NC(=O)[C@@H]2CSSC[C@H](NC1=O)C(=O)NCCCCCCC(=O)N2 (stereo in doubt)
GHI: 0.81

C[C@@H](O)[C@@H]1NC(=O)[C@H](CCCCN)NC(=O)[C@@H](Cc2c[nH]c3ccccc23)NC(=O)[C@H](Cc2ccccc2)NC(=O)[C@H](Cc2ccccc2)NC(=O)CCCCCCNC(=O)[C@H](Cc2ccccc2)NC1=O (stereo in doubt)
GHI: 1.08

C[C@@H](O)[C@@H]1NC(=O)[C@H](CCCCN)NC(=O)[C@H](Cc2c[nH]c3ccc(F)cc23)NC(=O)[C@H](Cc2ccccc2)NC(=O)[C@H](Cc2ccccc2)NC(=O)CCCCCCNC(=O)[C@H](Cc2ccccc2)NC1=O (stereo in doubt)
GHI: 6.7

C[C@@H](O)[C@@H]1NC(=O)[C@H](CCCN=C(N)N)NC(=O)[C@@H](Cc2c[nH]c3ccccc23)NC(=O)[C@H](Cc2ccccc2)NC(=O)[C@H](Cc2ccccc2)NC(=O)CCCCCCNC(=O)[C@H](Cc2ccccc2)NC1=O (stereo in doubt)
GHI: 14

C[C@@H](O)[C@@H]1NC(=O)[C@H](Cc2ccc(N)cc2)NC(=O)[C@H](Cc2cn(C)c3ccccc23)NC(=O)[C@H](Cc2ccccc2)NC(=O)[C@H](Cc2ccccc2)NC(=O)CCCCCCNC(=O)[C@H](Cc2ccccc2)NC1=O (stereo in doubt)
GHI: 1.8
